ChEMBL document CHEMBL5724801, “EUbOPEN Chemogenomics Library - Multiplex” (2024)
“And” between values parts separate entries of the source, which are not always exact repeats. Identical values can stand only once.

Tested on: U2OS
Assay: Multiplex assay against U2OS
Type: toxicity, cell-based
Details: human
Procedure, shortened: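 Live cells were stained at seeding with Hoechst33342, BioTracker Green Microtubule Cytoskeleton Dye, MitoTracker Red and Annexin V Alexa Fluor 680. Following compound addition, they were imaged on a CQ1 microscope at 37°C and 5% CO2 and gated by CellPathfinder machine learning into Hoechst high-intensity objects or normal cells, with normal cells split into healthy, pyknosed or fragmented nuclei and pyknosed cells into mitotic or apoptotic. Tubulin, mitochondrial-mass and membrane-permeability phenotypes are per cents of healthy-nucleus cells.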

[1] = 12 h, 1 µM, compound concentration 1 uM
[2] = 12 h, 10 µM, compound concentration 10 uM
[3] = 24 h, 1 µM, compound concentration 1 uM
[4] = 24 h, 10 µM, compound concentration 10 uM
[5] = 48 h, 1 µM, compound concentration 1 uM
[6] = 48 h, 10 µM, compound concentration 10 uM

COC[C@@H](c1ccc(C(F)(F)F)cc1)N1CCN(C2(C)CCN(C(=O)c3c(C)ncnc3C)CC2)C[C@@H]1C.O=C(O)/C=C\C(=O)O [VICRIVIROC MALEATE]
Population Apoptotic (%) [1]: 82% and 81% | Population Fragmented Nuclei (%) [1]: 34% and 21% | Population Healthy Nuclei (%) [1]: 54% and 67% | Population Hoechst High Intensity Objects (%) [1]: 4% and 2% | Population Membrane Permeable-Phenotype (%) [1]: 8% and 11% | Population Mitochondria Different-Phenotype (%) [1]: 4% and 14% | Population Mitotic Cells (%) [1]: 17% and 18% | Population Normal (%) [1]: 95% and 97% | Population Pyknosed Nuclei (%) [1]: 11% and 10% | Population Tubulin-Different-Phenotype (%) [1]: 3% and 7% | Total Cell Count [1]: 261 and 105 | Population Apoptotic (%) [2]: 86% and 33% | Population Fragmented Nuclei (%) [2]: 26% and 28% | Population Healthy Nuclei (%) [2]: 65% | Population Hoechst High Intensity Objects (%) [2]: 1% and 2% | Population Membrane Permeable-Phenotype (%) [2]: 13% and 5% | Population Mitochondria Different-Phenotype (%) [2]: 3% and 6% | Population Normal (%) [2]: 98% and 97% | Population Pyknosed Nuclei (%) [2]: 8% and 6% | Population Tubulin-Different-Phenotype (%) [2]: 3% and 6% | Total Cell Count [2]: 270 and 91 | Population Apoptotic (%) [3]: 77% and 93% | Population Fragmented Nuclei (%) [3]: 25% and 20% | Population Healthy Nuclei (%) [3]: 67% and 64% | Population Hoechst High Intensity Objects (%) [3]: 3% and 4% | Population Membrane Permeable-Phenotype (%) [3]: 5% and 10% | Population Normal (%) [3]: 96% and 95% | Population Pyknosed Nuclei (%) [3]: 7% and 15% | Population Tubulin-Different-Phenotype (%) [3]: 2% and 10% | Total Cell Count [3]: 301 and 111 | Population Apoptotic (%) [4]: 80% and 83% | Population Fragmented Nuclei (%) [4]: 25% | Population Healthy Nuclei (%) [4]: 68% | Population Hoechst High Intensity Objects (%) [4]: 1% | Population Membrane Permeable-Phenotype (%) [4]: 3% and 4% | Population Mitochondria Different-Phenotype (%) [4]: 3% and 2% | Population Mitotic Cells (%) [4]: 19% and 16% | Population Normal (%) [4]: 98% | Population Pyknosed Nuclei (%) [4]: 6% | Population Tubulin-Different-Phenotype (%) [4]: 2% and 7% | Population Apoptotic (%) [5]: 78% and 93% | Population Fragmented Nuclei (%) [5]: 20% and 25% | Population Healthy Nuclei (%) [5]: 68% and 62% | Population Hoechst High Intensity Objects (%) [5]: 3% and 1% | Population Membrane Permeable-Phenotype (%) [5]: 3% and 13% | Population Mitochondria Different-Phenotype (%) [5]: 2% and 11% | Population Normal (%) [5]: 96% and 98% | Population Pyknosed Nuclei (%) [5]: 10% and 11% | Population Tubulin-Different-Phenotype (%) [5]: 1% and 10% | Total Cell Count [5]: 416 and 142 | Population Apoptotic (%) [6]: 80% and 93% | Population Fragmented Nuclei (%) [6]: 19% and 18% | Population Healthy Nuclei (%) [6]: 70% and 68% | Population Hoechst High Intensity Objects (%) [6]: 2% and 5% | Population Membrane Permeable-Phenotype (%) [6]: 3% | Population Mitochondria Different-Phenotype (%) [6]: 2% and 6% | Population Normal (%) [6]: 97% and 94% | Population Pyknosed Nuclei (%) [6]: 9% and 12% | Population Tubulin-Different-Phenotype (%) [6]: 1% and 6%

O=C(NCCNCC(O)COc1ccc(O)cc1)N1CCOCC1.O=C(NCCNCC(O)COc1ccc(O)cc1)N1CCOCC1.O=C(O)/C=C/C(=O)O (stereo not given) [XAMOTEROL FUMARATE]
Population Apoptotic (%) [1]: 71% and 83% | Population Fragmented Nuclei (%) [1]: 27% and 19% | Population Healthy Nuclei (%) [1]: 66% and 68% | Population Hoechst High Intensity Objects (%) [1]: 2% and 3% | Population Membrane Permeable-Phenotype (%) [1]: 6% and 13% | Population Mitochondria Different-Phenotype (%) [1]: 1% | Population Mitotic Cells (%) [1]: 28% and 16% | Population Normal (%) [1]: 97% and 96% | Population Pyknosed Nuclei (%) [1]: 5% and 11% | Population Tubulin-Different-Phenotype (%) [1]: 2% and 5% | Total Cell Count [1]: 265 and 110 | Population Apoptotic (%) [2]: 92% and 100% | Population Fragmented Nuclei (%) [2]: 28% and 15% | Population Healthy Nuclei (%) [2]: 60% and 73% | Population Hoechst High Intensity Objects (%) [2]: 0% and 4% | Population Membrane Permeable-Phenotype (%) [2]: 6% and 4% | Population Mitochondria Different-Phenotype (%) [2]: 2% and 3% | Population Mitotic Cells (%) [2]: 7% and 0% | Population Normal (%) [2]: 99% and 95% | Population Pyknosed Nuclei (%) [2]: 11% | Population Tubulin-Different-Phenotype (%) [2]: 4% and 7% | Total Cell Count [2]: 239 and 118 | Population Apoptotic (%) [3]: 85% and 80% | Population Fragmented Nuclei (%) [3]: 24% and 18% | Population Healthy Nuclei (%) [3]: 68% and 69% | Population Hoechst High Intensity Objects (%) [3]: 0% and 1% | Population Membrane Permeable-Phenotype (%) [3]: 5% and 10% | Population Mitochondria Different-Phenotype (%) [3]: 0% and 4% | Population Mitotic Cells (%) [3]: 15% and 20% | Population Normal (%) [3]: 99% and 98% | Population Pyknosed Nuclei (%) [3]: 6% and 11% | Population Tubulin-Different-Phenotype (%) [3]: 1% and 5% | Total Cell Count [3]: 312 and 129 | Population Apoptotic (%) [4]: 89% and 78% | Population Fragmented Nuclei (%) [4]: 22% and 16% | Population Healthy Nuclei (%) [4]: 66% and 70% | Population Hoechst High Intensity Objects (%) [4]: 1% | Population Membrane Permeable-Phenotype (%) [4]: 6% | Population Mitochondria Different-Phenotype (%) [4]: 2% | Population Mitotic Cells (%) [4]: 10% and 21% | Population Normal (%) [4]: 98% | Population Pyknosed Nuclei (%) [4]: 10% and 12% | Population Tubulin-Different-Phenotype (%) [4]: 2% and 6% | Total Cell Count [4]: 270 and 152 | Population Apoptotic (%) [5]: 90% and 91% | Population Fragmented Nuclei (%) [5]: 18% and 23% | Population Healthy Nuclei (%) [5]: 75% and 62% | Population Hoechst High Intensity Objects (%) [5]: 1% and 2% | Population Membrane Permeable-Phenotype (%) [5]: 4% and 6% | Population Mitochondria Different-Phenotype (%) [5]: 2% and 3% | Population Mitotic Cells (%) [5]: 9% and 8% | Population Normal (%) [5]: 98% and 97% | Population Pyknosed Nuclei (%) [5]: 6% and 13% | Population Tubulin-Different-Phenotype (%) [5]: 2% and 4% | Total Cell Count [5]: 472 and 171 | Population Apoptotic (%) [6]: 89% and 94% | Population Fragmented Nuclei (%) [6]: 18% and 17% | Population Healthy Nuclei (%) [6]: 68% and 73% | Population Hoechst High Intensity Objects (%) [6]: 1% and 2% | Population Membrane Permeable-Phenotype (%) [6]: 2% and 4% | Population Mitochondria Different-Phenotype (%) [6]: 1% and 4% | Population Mitotic Cells (%) [6]: 10% and 5% | Population Normal (%) [6]: 98% and 97% | Population Pyknosed Nuclei (%) [6]: 12% and 9% | Population Tubulin-Different-Phenotype (%) [6]: 2% and 6% | Total Cell Count [6]: 392 and 206
